Results taken from ChEMBL document CHEMBL4325870, “Synthesis and biological evaluation of 3-aryl-quinolin derivatives as anti-breast cancer agents targeting ERα and VEGFR-2” (Eur J Med Chem, 2019).
Calls of active or inactive are those of the source. The rule behind the calls is not given here.

Legend:
Ishikawa [1] = assay: Antiproliferative activity against human Ishikawa cells after 48 hrs by MTT assay; format: functional
Summary of the method: (§1)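 Cells kept in RPMI1640 with 10% FBS and penicillin/streptomycin at 37 °C, 5% CO2. Seeded at 1 x 10^5/mL, grown 24 h, then exposed to compound-containing medium for 48 h; controls received 1% DMSO medium. MTT (5 mg/mL) added for 4 h in the dark, formazan dissolved in DMSO, absorbance read. Value is concentration giving 50% growth inhibition.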

Ishikawa [2] = assay: Stimulation of cell proliferation in human Ishikawa cells at 1 to 10 uM after 48 hrs by MTT assay; format: ADME, cell-based
Summary of the method: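 Ishikawa endometrial cells in RPMI1640 with 10% FBS, seeded at 1 x 10^5/mL, exposed 48 h to compound at 1 μM or 10 μM, then read by MTT assay (5 mg/mL MTT, 4 h, dark, DMSO solubilisation, absorbance).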

MCF7 [3] = assay: Antiproliferative activity against human MCF7 cells after 48 hrs by MTT assay; format: functional, cell-based; conditions: MCF7, 48 h; summary of the method: as §1
MCF7 [4] = assay: Effect on progesterone receptor mRNA expression in non-stimulated human MCF7 cells at 1 uM by SYBR green dye based RT-PCR analysis; format: ADME, cell-based; conditions: mcf7, 1 µM
Summary of the method: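 Real-time PCR on MCF-7 cells given compound at 1 μM alone, without estradiol. Amplification: 95 °C 2 min, then 40 cycles of 95 °C 10 s, 60 °C 30 s, 95 °C 10 s. PgR mRNA normalised to GAPDH by the ΔΔCT method; mean ± SD, n=3.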

HUVEC = assay: Antiproliferative activity against HUVEC after 48 hrs by MTT assay; format: functional, cell-based; conditions: Homo sapiens; summary of the method: as §1
[5] = target: Vascular endothelial growth factor receptor 2 (Homo sapiens, UniProt P35968)
Estrogen receptor = target: T1, Estrogen receptor (Homo sapiens, UniProt P03372); assay: Displacement of fluorescent estrogen ligand from recombinant human full length untagged ERalpha expressed in Spodoptera frugiperda insect cells measured after 2 hrs by fluorescence polarization assay
T1 sequence (P03372 whole entry): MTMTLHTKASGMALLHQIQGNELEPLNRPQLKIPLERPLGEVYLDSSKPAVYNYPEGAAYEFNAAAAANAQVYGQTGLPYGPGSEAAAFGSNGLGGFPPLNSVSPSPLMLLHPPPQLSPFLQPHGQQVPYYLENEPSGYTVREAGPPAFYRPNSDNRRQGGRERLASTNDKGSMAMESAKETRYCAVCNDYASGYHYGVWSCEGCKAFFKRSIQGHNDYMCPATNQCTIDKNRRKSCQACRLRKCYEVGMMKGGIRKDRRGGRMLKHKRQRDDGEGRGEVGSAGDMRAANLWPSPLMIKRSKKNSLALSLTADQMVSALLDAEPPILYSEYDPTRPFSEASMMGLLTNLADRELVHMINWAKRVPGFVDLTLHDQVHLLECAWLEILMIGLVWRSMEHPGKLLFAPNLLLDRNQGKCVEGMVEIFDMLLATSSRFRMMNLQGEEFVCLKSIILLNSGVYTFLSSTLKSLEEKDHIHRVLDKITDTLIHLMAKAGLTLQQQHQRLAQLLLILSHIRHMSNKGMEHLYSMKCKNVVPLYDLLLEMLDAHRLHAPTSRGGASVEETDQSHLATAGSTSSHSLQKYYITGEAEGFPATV

MCF7 [6] = assay: Cell cycle arrest in human MCF7 cells assessed as accumulation at S phase at 1.25 uM after 12 hrs by propidium iodide staining based flow cytometry (reference value: 18.93%); format: functional
Summary of the method: (§2)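 MCF-7 cells exposed to 1.25 μM compound or DMSO vehicle for 12 h and 24 h. Cells washed in ice-cold PBS, pelleted, fixed in ice-cold 70% ethanol, RNase-treated (0.1 mg/mL), stained with propidium iodide, and analysed by flow cytometry for G1, S and G2 phase distribution.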

MCF7 [7] = assay: Cell cycle arrest in human MCF7 cells assessed as accumulation at G2 phase at 1.25 uM after 24 hrs by propidium iodide staining based flow cytometry (reference value: 31.48%); format: functional; summary of the method: as §2
MCF7 [8] = assay: Cell cycle arrest in human MCF7 cells assessed as accumulation at S phase at 1.25 uM after 24 hrs by propidium iodide staining based flow cytometry (reference value: 18.93%); format: functional; summary of the method: as §2
MCF7 [9] = assay: Cell cycle arrest in human MCF7 cells assessed as accumulation at G1 phase at 1.25 uM after 12 hrs by propidium iodide staining based flow cytometry (reference value: 46.25%); format: functional; summary of the method: as §2
MCF7 [10] = assay: Cell cycle arrest in human MCF7 cells assessed as accumulation at G1 phase at 1.25 uM after 24 hrs by propidium iodide staining based flow cytometry (reference value: 46.25%); format: functional; summary of the method: as §2
MCF7 [11] = assay: Cell cycle arrest in human MCF7 cells assessed as accumulation at G2 phase at 1.25 uM after 12 hrs by propidium iodide staining based flow cytometry (reference value: 31.48%); format: functional; summary of the method: as §2
MCF7 [12] = assay: Antimigratory activity in human MCF7 cells assessed as inhibition of wound healing at 1.25 uM after 8 to 48 hrs by phase contrast microscopic analysis; format: functional, cell-based
Summary of the method: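 Wound-healing assay: MCF-7 monolayers grown to full confluence in 24-well plates, scratched with a tip, washed twice with PBS, then given serum-free 1640 medium with or without compound at 1.25 μM. Wound closure photographed by phase-contrast microscopy (100×) at 8, 16, 24/48 h; migration rate quantified from images.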

Vascular endothelial growth factor receptor 2, sequence (P35968 whole entry): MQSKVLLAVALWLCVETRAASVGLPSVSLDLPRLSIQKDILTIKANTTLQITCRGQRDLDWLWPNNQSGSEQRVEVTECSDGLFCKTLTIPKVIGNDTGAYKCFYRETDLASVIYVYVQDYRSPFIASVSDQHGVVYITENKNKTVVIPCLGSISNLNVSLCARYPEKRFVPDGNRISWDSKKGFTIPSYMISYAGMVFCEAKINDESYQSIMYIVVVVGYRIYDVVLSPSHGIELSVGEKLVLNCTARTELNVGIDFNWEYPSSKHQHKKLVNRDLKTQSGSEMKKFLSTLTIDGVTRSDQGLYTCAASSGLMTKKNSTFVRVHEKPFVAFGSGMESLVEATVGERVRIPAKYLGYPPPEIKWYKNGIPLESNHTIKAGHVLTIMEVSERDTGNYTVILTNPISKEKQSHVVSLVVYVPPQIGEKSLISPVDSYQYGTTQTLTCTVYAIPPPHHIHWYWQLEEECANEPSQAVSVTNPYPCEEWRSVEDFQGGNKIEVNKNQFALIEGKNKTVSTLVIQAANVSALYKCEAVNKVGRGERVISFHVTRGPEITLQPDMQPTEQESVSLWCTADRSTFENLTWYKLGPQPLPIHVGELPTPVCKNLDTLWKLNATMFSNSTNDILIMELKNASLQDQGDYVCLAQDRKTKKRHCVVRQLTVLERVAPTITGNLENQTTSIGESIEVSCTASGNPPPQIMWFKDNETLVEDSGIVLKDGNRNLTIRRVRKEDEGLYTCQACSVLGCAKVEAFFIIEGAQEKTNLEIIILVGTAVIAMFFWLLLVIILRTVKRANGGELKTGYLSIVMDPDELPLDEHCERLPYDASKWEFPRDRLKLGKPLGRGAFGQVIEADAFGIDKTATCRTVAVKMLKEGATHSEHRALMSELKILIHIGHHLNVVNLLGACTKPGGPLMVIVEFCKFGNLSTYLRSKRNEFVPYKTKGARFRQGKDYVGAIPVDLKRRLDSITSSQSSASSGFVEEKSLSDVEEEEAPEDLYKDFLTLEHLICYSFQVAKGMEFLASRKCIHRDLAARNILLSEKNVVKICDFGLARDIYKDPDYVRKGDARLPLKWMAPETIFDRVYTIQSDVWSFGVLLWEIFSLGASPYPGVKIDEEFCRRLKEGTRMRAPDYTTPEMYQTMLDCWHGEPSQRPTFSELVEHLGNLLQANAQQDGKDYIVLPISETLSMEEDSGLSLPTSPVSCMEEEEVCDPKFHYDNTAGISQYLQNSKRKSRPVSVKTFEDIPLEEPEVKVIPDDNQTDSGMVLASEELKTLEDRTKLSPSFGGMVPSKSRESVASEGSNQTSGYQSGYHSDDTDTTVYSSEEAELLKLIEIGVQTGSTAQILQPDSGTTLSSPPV

With `CC/C(=C(\c1ccccc1)c1ccc(OCCN(C)C)cc1)c1ccccc1` [TAMOXIFEN] the Activity (Ishikawa [1]) was over 50 µM, the Activity (Ishikawa [2]) was “Toxic” and the IC50 (MCF7 [3]) was 16.7 µM. For the same compound, the Activity (MCF7 [4]) was “Non-Toxic”.

Compound `COc1ccc(-c2cc3cc(OC)ccc3nc2Nc2ccc(NC(=O)CN(C)C)cc2)cc1` has an Activity (Ishikawa [1]) of over 50 µM, an IC50 (MCF7 [3]) of 39.5 µM and an IC50 (HUVEC) of 22.2 µM. For the same compound, the IC50 [5] was 0.109 µM.

`COc1ccc(-c2cc3ccc(OC)cc3nc2Nc2ccc(NC(=O)CN(C)C)cc2)cc1` was tested, and the Activity (Ishikawa [1]) was 8.4 µM, the IC50 (MCF7 [3]) was 9.6 µM and the IC50 (HUVEC) was 9.2 µM. For the same compound, the IC50 [5] was 0.114 µM.

With `COc1ccc(-c2cc3cc(OC)ccc3nc2Nc2ccc(NC(=O)CN3CCCC3)cc2)cc1` the Activity (Ishikawa [1]) was 10.3 µM, the IC50 (MCF7 [3]) was 7.29 µM and the IC50 (HUVEC) was 13.1 µM. For the same compound, the IC50 [5] was 0.131 µM.

For `COc1ccc(-c2cc3ccc(OC)cc3nc2Nc2ccc(NC(=O)CN3CCN(C)CC3)cc2)cc1`, the Activity (Ishikawa [1]) was 3.8 µM, the Activity (Ishikawa [2]) was “Non-Toxic” and the IC50 (Estrogen receptor) was 2.33 µM. The IC50 (MCF7 [3]) was 2.8 µM, the IC50 (HUVEC) was 7.4 µM and the IC50 [5] was 0.104 µM.

`COc1ccc(-c2cc3ccc(OC)cc3nc2Nc2ccc(NC(=O)CN3CCOCC3)cc2)cc1` was tested, and the Activity (Ishikawa [1]) was over 50 µM, the IC50 (MCF7 [3]) was over 50 µM and the IC50 (HUVEC) was 9.1 µM. It also gave an IC50 [5] of 0.11 µM.

With `COc1ccc(-c2cc3cc(OC)ccc3nc2Nc2ccc(NC(=O)CN3CCN(C)CC3)cc2)cc1` the Activity (MCF7 [6]) was 18.78%, the Activity (MCF7 [7]) was 20.43% and the Activity (Ishikawa [1]) was 1.8 µM. For the same compound, the Activity (MCF7 [8]) was 22.39%, the Activity (MCF7 [9]) was 51.18% and the Activity (Ishikawa [2]) was “Non-Toxic”. The Activity (MCF7 [10]) was 54.63%, the IC50 (Estrogen receptor) was 1.78 µM and the IC50 (MCF7 [3]) was 1.8 µM. For the same compound, the IC50 (HUVEC) was 7.4 µM, the Activity (MCF7 [4]) was “Non-Toxic” and the IC50 [5] was 0.086 µM. It also gave an Activity (MCF7 [11]) of 28.82%.

Work on `CCN(CC)CC(=O)Nc1ccc(Nc2nc3ccc(OC)cc3cc2-c2ccc(OC)cc2)cc1` yielded an Activity (Ishikawa [1]) of over 50 µM, an IC50 (MCF7 [3]) of over 50 µM and an IC50 (HUVEC) of 45.6 µM. It also gave an IC50 [5] of 0.081 µM.

`COc1ccc(-c2cc3ccc(OC)cc3nc2Nc2ccc(NC(=O)CN3CCCC3)cc2)cc1` gave an Activity (Ishikawa [1]) of 8.2 µM, an IC50 (MCF7 [3]) of 6.6 µM and an IC50 (HUVEC) of 8.6 µM. The IC50 [5] was 0.125 µM.

For `COc1ccc(-c2cc3cc(OC)ccc3nc2Nc2ccc(NC(=O)CN3CCOCC3)cc2)cc1`, the Activity (Ishikawa [1]) was over 50 µM, the IC50 (MCF7 [3]) was over 50 µM and the IC50 (HUVEC) was over 50 µM. The IC50 [5] was 0.117 µM.

Work on `CCN(CC)CC(=O)Nc1ccc(Nc2nc3cc(OC)ccc3cc2-c2ccc(OC)cc2)cc1` yielded an Activity (Ishikawa [1]) of 21.4 µM, an IC50 (MCF7 [3]) of 17.3 µM and an IC50 (HUVEC) of 14 µM. The IC50 [5] was 0.101 µM.

Work on `COc1ccc(-c2cc3ccc(OC)cc3nc2Nc2ccc(NC(=O)CN3CCCCC3)cc2)cc1` yielded an Activity (Ishikawa [1]) of over 50 µM, an IC50 (MCF7 [3]) of 47.9 µM and an IC50 (HUVEC) of 23.5 µM. It also gave an IC50 [5] of 0.079 µM.

For `O=C(c1ccc(OCCN2CCCCC2)cc1)c1c(-c2ccc(O)cc2)sc2cc(O)ccc12` [RALOXIFENE], the Activity (Ishikawa [1]) was over 50 µM, the Activity (Ishikawa [2]) was “Toxic” and the IC50 (MCF7 [3]) was 12.5 µM.

With `CCN(CC)CCNC(=O)c1c(C)[nH]c(/C=C2\C(=O)Nc3ccc(F)cc32)c1C` [SUNITINIB] the inhibition (MCF7 [12]) was “Active”, the Activity (Ishikawa [1]) was 14.3 µM and the IC50 (HUVEC) was 3.2 µM.

Compound `COc1ccc(-c2cc3cc(OC)ccc3nc2Nc2ccc(NC(=O)CN3CCCCC3)cc2)cc1` has an Activity (Ishikawa [1]) of over 50 µM, an IC50 (MCF7 [3]) of over 50 µM and an IC50 (HUVEC) of over 50 µM. It also gave an IC50 [5] of 0.08 µM.
